Shown are actives, neighbours in structure and some others; about 3.6% of the full set was active somewhere.
IMP-1 inh – blocks Pseudomonas aeruginosa IMP-1 metallo-beta-lactamase. purified IMP-1, nitrocefin hydrolysis, epi-absorbance fluorescence. inhibition, % at 5.6 µM. hit rate 0.45% among 290,000. AID 1556;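 active means inhibition above the mean plus 3 SD of all compounds in the same screening run, cut at about 4.5% in these data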;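 further: 0% = IMP-1 with DMSO and 100% = DMSO wells lacking enzyme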
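Test system: recombinant IMP-1 enzyme, purified / Medium: HEPES buffer pH 7.1 with ZnSO4 and Brij 35 / Doses: single dose, 5.6 µM / Times: 25 °C, 15 min preincubation, 25 min reaction / Detection: Epi-absorbance via hydrolysed-nitrocefin quenching of white-plate fluorescence, 480/530 nm, EDTA stop / Evaluation: percent inhibition from optical density relative to buffer-blank wells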
VIM-2 inh – blocks Pseudomonas aeruginosa VIM-2 metallo-beta-lactamase; hit rate 0.89% among 290,000; purified VIM-2, nitrocefin hydrolysis, epi-absorbance fluorescence; inhibition, % at 5.6 µM; AID 1527;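 active means inhibition above the mean of all tested compounds plus 3 SD, cutoff set per screening run, cut at about 7.5% in these data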;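 further: red hydrolysis product quenches plate fluorescence so inhibitors raise well fluorescence; 0% = enzyme with DMSO and 100% = DMSO without enzyme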
PAFAH1B2 FP inh – blocks human PAF acetylhydrolase 1b catalytic subunit 2 | recombinant PAFAH1B2, FP-rhodamine activity probe, fluorescence polarization | inhibition, % at 3.39 µM | hit rate 1.2% among 340,000 | AID 492953;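 active means inhibition above the mean of all tested compounds plus 3 SD, cut at about 24% in these data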;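 further: 0% = enzyme with DMSO and 100% = wells lacking PAFAH1B2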
PAFAH2 FP inh – inhibitors of human PAFAH2 | inhibition, % at 3.39 µM | recombinant PAFAH2, FP-rhodamine activity probe, fluorescence polarization | Q99487 | hit rate 0.99% among 340,000;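 active means inhibition above the mean over all tested compounds plus 3 SD, cut at about 30% in these data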;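 further: inhibitors block probe labeling of enzyme so polarization drops; 0% = enzyme with DMSO and 100% = wells lacking PAFAH2 protein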
pPAFAH inh – pPAFAH (human) enzyme inhibition | Q13093 | recombinant pPAFAH, FP-rhodamine probe fluorescence polarization | inhibition, % at 3.39 µM | hit rate 1.5% among 330,000 | AID 463082;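 active means inhibition above the mean inhibition across the screen plus 3 SD, cut at about 25% in these data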;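 further: inhibitors block binding of the rhodamine activity-based probe so polarization drops; 0% = enzyme with DMSO and 100% = wells lacking pPAFAH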
Target sequence (Q13093 whole entry, looked up): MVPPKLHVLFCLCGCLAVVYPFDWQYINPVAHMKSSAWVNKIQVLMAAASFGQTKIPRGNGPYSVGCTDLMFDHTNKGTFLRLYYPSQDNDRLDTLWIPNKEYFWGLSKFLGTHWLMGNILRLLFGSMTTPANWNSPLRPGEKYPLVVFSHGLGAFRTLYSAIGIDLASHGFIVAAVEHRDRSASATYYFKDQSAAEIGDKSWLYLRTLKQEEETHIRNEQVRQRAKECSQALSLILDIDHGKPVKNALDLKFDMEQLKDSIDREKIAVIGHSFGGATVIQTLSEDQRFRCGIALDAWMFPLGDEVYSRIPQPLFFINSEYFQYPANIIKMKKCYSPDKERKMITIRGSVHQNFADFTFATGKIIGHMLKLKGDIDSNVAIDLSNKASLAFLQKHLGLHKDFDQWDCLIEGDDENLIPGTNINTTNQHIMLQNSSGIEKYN
PAFAH1B3 inh – PAFAH1B3 (human) inhibition | recombinant PAFAH1B3, FP-rhodamine probe, fluorescence polarization | inhibition, % at 3.39 µM | hit rate 0.28% among 340,000;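 active means inhibition above the screen-wide average of all tested compounds plus 3 SD, cut at about 25% in these data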;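 further: 0% = enzyme with DMSO only and 100% = wells lacking PAFAH1B3 protein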
Target sequence (Q15102 whole entry, looked up): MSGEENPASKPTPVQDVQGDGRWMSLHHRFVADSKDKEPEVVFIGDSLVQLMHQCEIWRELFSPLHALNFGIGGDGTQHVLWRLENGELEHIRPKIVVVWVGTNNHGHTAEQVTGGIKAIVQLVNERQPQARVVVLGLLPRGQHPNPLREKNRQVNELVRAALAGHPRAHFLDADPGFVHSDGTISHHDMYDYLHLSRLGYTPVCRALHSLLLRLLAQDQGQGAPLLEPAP
pPAFAH FP conf – confirmation of human plasma PAF acetylhydrolase (pPAFAH) inhibitors. shares compounds with pPAFAH inh. hit rate 72% among 2,300. inhibition, % at 3.39 µM. recombinant pPAFAH, FP-Rh probe fluorescence polarization;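 active means mean inhibition of the triplicate above the hit cutoff set for the earlier primary screen, cut at about 25% in these data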;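 further: 0% = enzyme with DMSO and 100% = wells lacking pPAFAH enzyme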
Starred values were filed as active, the others as inactive; nt = no result shown.

SMILES | IMP-1 inh | VIM-2 inh | PAFAH1B2 FP inh | PAFAH2 FP inh | pPAFAH inh | PAFAH1B3 inh | pPAFAH FP conf
CCOc1cc(/C=C(\C#N)c2[nH]nc(N)c2C#N)ccc1O | -1 | 0 | 7 | 3 | 37* | 12 | 16
COc1ccc(-c2coc3cc(OC(=O)N4CCOCC4)ccc3c2=O)cc1 | 0 | 1 | -8 | 7 | 51* | 5 | 43*
CCCN=C1NC(=O)C(CC(=O)NCCc2ccccc2)S1 (configuration not stated) | -2 | -2 | 8 | 6 | 0 | 13 | nt
Cc1cc(Br)c(S(=O)(=O)NCc2cccnc2)cc1C | -2 | -2 | 8 | -12 | 49* | 13 | 5
COc1cccc(NS(=O)(=O)c2ccc3c(c2)C2C=CCC2C(c2ccc(C(=O)O)cc2)N3)c1 (configuration not stated) | 22* | -5 | 36* | 68* | 61* | 40* | 61*
Cc1ccc(Nc2nc(Cl)nc3ncn(C)c23)c(C)c1 | nt | nt | 1 | -2 | nt | 4 | nt
CN(C)C1(CN=Cc2cc(Cl)cc([N+](=O)[O-])c2O)CCCCC1 | 5.7* | -4 | 8 | 34* | 42* | 5 | 28*
CCn1c(=O)c2sccc2n(Cc2cccc(C)c2)c1=O | -2 | -1 | 5 | -9 | 2 | 8 | nt
CN(C)c1ccnc(SCc2ccccc2Cl)c1C#N | -1 | -1 | 6 | 0 | 35* | 7 | 23
O=C1CC2(CCN(C(=O)c3cccc(Br)c3)CC2)Oc2ccccc21 | nt | nt | 0 | 2 | -3 | -4 | nt
CCCCCCC(=O)Nc1nc(C)c(-c2csc(Nc3cc(OC)ccc3OC)n2)s1 | 10* | -2 | 11 | 16 | 47* | 18 | 41*
Cc1ccc(NC(=O)C(C)OC(=O)CCC2CCCCC2)cc1 (configuration not stated) | nt | nt | 7 | 3 | 43* | 6 | 8
COc1ccc(-n2c(C)cc(/C=C3\C(=O)NN(c4ccccc4)C3=O)c2C)cc1 | -4 | -4 | 9 | 20 | 11 | -3 | nt
C=CCn1c(SCC(=O)O)nnc1-c1cccc(Cl)c1 | -5 | 0 | 4 | -3 | 3 | -2 | nt
CC1CN(C(=O)COC(=O)Cc2c(Cl)cccc2Cl)CC(C)O1 (configuration not stated) | nt | nt | 4 | 7 | 5 | 0 | nt
Cc1ccc(S(=O)(=O)N[C@H](C(=O)NC2CCC(C)CC2)C(C)C)cc1 (some centres not stated) | nt | nt | 14 | -1 | 2 | 0 | nt
CC1=CC2=NC(=O)CC(C)(C(=O)N(CC(=O)NC3CCCC3)c3ccccc3F)N2C=C1 (configuration not stated) | 0 | -2 | -1 | -6 | 0 | -1 | nt
CCCCC1CC(/C(C)=N/NC(N)=O)OC1=O (configuration not stated) | -1 | -2 | -1 | -3 | 58* | 10 | 2
CN(C(=O)c1ccc(NC(=O)Cc2ccc(NC(=O)C3CCCN(C(=O)CCc4ccccc4)C3)cc2)cc1)C1CCCC1 (configuration not stated) | nt | nt | 4 | 3 | nt | 4 | nt
CC(=N)c1c(O)c2ccccc2oc1=O | -6 | -2 | 5 | 2 | 63* | 3 | 1
O=C(CCNS(=O)(=O)c1ccc(OC(F)(F)F)cc1)NCCc1c[nH]c2ccccc12 | nt | nt | 16 | 2 | 19 | 7 | nt
Cc1ccc(C)c(NC(=O)CC2Oc3ccccc3NC2=O)c1 (configuration not stated) | -3 | -1 | 8 | 1 | 1 | 0 | nt
CCN(C(=O)CN1C(=O)S/C(=C\c2ccc(F)cc2)C1=O)C1CCS(=O)(=O)C1 (configuration not stated) | -6 | -4 | 2 | -13 | 2 | -3 | nt
Cc1cc(C(=O)OCC(=O)N2CC(=O)Nc3ccccc32)c(C)n1-c1ccc(F)cc1 | 2 | 0 | -2 | 2 | 37* | 0 | 30*
O=C(N/N=C\c1c(O)ccc2ccccc12)c1cncc(Br)c1 | -2 | -1 | 7 | 3 | 41* | 20 | 58*
SMILES | IMP-1 inh | VIM-2 inh | PAFAH1B2 FP inh | PAFAH2 FP inh | pPAFAH inh | PAFAH1B3 inh | pPAFAH FP conf
N=C1SC(c2ccccc2)C(=O)N1c1ncc(Cc2ccccc2)s1 (configuration not stated) | -3 | -3 | 34* | 28 | 39* | 3 | 44*
Cc1cc(/C=C2\SC(=S)NC2=O)c(C)n1C | -2 | -5 | 7 | 23 | 39* | 17 | 7
c1ccc(CNC2=NCCCCC2)cc1 | -2 | 0 | -4 | 3 | -4 | -7 | nt
O=S(=O)(Nc1ccc(Cl)cc1)c1ccc(N2CCOCC2)c(NC(=S)NCCN2CCOCC2)c1 | -3 | -1 | -1 | 7 | 58* | 2 | 59*
O=C1NC(=S)S/C1=C\c1ccc(SCc2ccco2)o1 | 9.7* | 4 | 20 | 16 | 69* | 5 | 55*
CSc1nc(NCCN(C)C)c2sc3nc(-c4ccco4)c4c(c3c2n1)CCC4 | nt | nt | 3 | 2 | nt | -2 | nt
CC(C)=CCC/C(C)=C/CNC(=O)C[C@H]1C[C@H](C(=O)N(C(C)C)C(C)C)[C@@]2(C)c3[nH]c4cc(CCC(=O)N(C)C)ccc4c3CCN2C1=O | nt | nt | 4 | -2 | 68* | 4 | 59*
COCCNC(=O)c1ccc2ccccc2n1 | -3 | -3 | 7 | -4 | 3 | 9 | nt
COc1ccc(OC)c(C2C(C#N)=C(N)Oc3cc(N)ccc32)c1 (configuration not stated) | 0 | 0 | 0 | 3 | 36* | 0 | 1
O=C(COc1ccc(S(=O)(=O)Nc2ccccc2)cc1)NCc1ccccn1 | -3 | 0 | 3 | -2 | nt | 10 | nt
O=C(COC(=O)c1ccccc1C(=O)N1CCN(c2ccc(F)cc2)CC1)NCc1ccccc1 | -3 | -3 | 4 | 20 | 8 | 12 | nt
CC(C)=CCC/C(C)=C/CNC(=O)C[C@H]1C[C@H](C(=O)N2CCCCC2)[C@@]2(C)c3[nH]c4cc(-c5ccco5)ccc4c3CCN2C1=O | nt | nt | 1 | 8 | 41* | 5 | 23
O=C1NC(=S)S/C1=C\c1cccc([N+](=O)[O-])c1 | nt | nt | 9 | 10 | nt | 4 | nt
Cn1c(=O)cc2c3c(c(N4CCCCC4)ccc31)C(=O)c1ccccc1-2 | 1 | 10* | nt | nt | 54* | nt | 28*
O=C(COc1ccc2c3c(c(=O)oc2c1)CCC3)NCC1CCC(C(=O)O)CC1 (configuration not stated) | 0 | 7 | -1 | 1 | 3 | 3 | nt
COc1cc2[nH]c3c(N4CCN(c5ccccn5)CC4)ncnc3c2cc1OC | -2 | 7 | 4 | -3 | 70* | 7 | 58*
CCCC1=NN2C(=N)/C(=C\c3ccc(SCc4ccco4)o3)C(=O)N=C2S1 | -1 | -3 | -17 | -21 | 60* | -100 | 61*
O=C(Nc1ccc(F)cc1F)Nc1csc2ccccc12 | -2 | -2 | nt | nt | 8 | nt | nt
CC[C@]12c3[nH]c4cc(CCC(=O)N(C)C)ccc4c3CCN1C(=O)[C@@H](CC(=O)NCCN1CCOCC1)C[C@@H]2C(=O)N1CCN(C(=O)c2ccco2)CC1 | nt | nt | 1 | -5 | -1 | -1 | nt
